Compound activity: PubChem, several laboratories
Hits are enriched below; roughly 2.6% of the tested compounds scored in any of these assays.
T cell modulator: modulators of CD8 T cell-vesicle binding, primary screen, mouse 2C CD8+ T cells, flow cytometry | response (vesicle binding), % at 7 µM | 2C CD8+ T cell-vesicle binding; hits give low values | 330,000 compounds, 0.068% hits;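 active means response, share of CD8 T cells binding vesicles, and their 90th percentile fluorescence all below set limits, cut at about 80% in these data, passing the limit was not always enough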;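 further: values below 100% mean blocked vesicle binding to the CD8+ T cells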
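Material: 2C TCR transgenic mouse naive CD8+ T cells, MACS-purified. Also added: QL9-charged Drosophila Ld/ICAM-1/B7-1 vesicles. Timing: binding 1.5 h at 37 °C. Measured by: high-throughput flow cytometry with anti-B7-1 and anti-CD8 staining. Read-out: percent CD8+ FL2 mean versus row control. Controls: Unloaded micro-vesicles (low), QL9 vesicles with 0.7% DMSO (high).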
MC4R ag barr: MC4R agonists recruiting beta-arrestin, primary screen, cell-based, luminescence, agonist arm of biased-ligand search; Melanocortin receptor 4 (Homo sapiens), P32245; U2OS MC4R beta-arrestin complementation; percent of melanotan II response, DMSO zero; activation, % at 8.9 µM; 360,000 compounds, 0.98% hits; AID 540308, 2011;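 active means activation above a per-plate cutoff, the mean activation of sample wells on that plate plus 3 SD, cut at about 8% in these data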
Target sequence (P32245 whole entry, looked up): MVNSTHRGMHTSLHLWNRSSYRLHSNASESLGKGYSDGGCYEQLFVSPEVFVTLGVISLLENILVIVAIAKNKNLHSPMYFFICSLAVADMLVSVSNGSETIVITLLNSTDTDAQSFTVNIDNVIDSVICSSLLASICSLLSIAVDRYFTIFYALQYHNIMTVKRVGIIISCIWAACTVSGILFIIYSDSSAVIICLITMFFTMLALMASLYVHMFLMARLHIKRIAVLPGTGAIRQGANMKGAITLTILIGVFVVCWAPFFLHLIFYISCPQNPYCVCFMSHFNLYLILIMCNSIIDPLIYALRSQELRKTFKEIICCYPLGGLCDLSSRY
EP2 modulator: EP2 receptor modulators, cAMP readout, primary screen, cell-based, HTRF cAMP, PGE2 stimulation | Prostaglandin E2 receptor EP2 subtype (Homo sapiens), P43116 | EP2-expressing cells, cAMP HTRF FRET, PGE2 co-stimulation | induction, % at 25 µM | 260,000 compounds, 0.83% hits | AID 940, 2007;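 active means compounds whose cAMP rise, as percent of the full-agonist control response, exceeds 60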;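 further: rat C6 glioma line stably carrying human EP2 under a CMV promoter; the protocol text gives 20 µM as final concentration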
Target sequence (P43116 whole entry, looked up): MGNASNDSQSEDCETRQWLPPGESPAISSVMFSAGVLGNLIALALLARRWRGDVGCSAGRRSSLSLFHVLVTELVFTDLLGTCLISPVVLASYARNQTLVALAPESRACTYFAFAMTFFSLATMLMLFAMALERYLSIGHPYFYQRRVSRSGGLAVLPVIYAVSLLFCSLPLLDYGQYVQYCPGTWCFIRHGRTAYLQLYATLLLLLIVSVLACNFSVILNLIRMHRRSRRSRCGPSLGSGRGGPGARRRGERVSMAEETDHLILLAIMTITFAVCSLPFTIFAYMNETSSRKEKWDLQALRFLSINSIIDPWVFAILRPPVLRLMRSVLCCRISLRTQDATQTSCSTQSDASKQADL
Exocytosis inh: LAMP-1 surface exposure blockers, TALL-104 cells – cell-based, flow cytometry, MLPCN library, primary screen; TALL-104 LAMP-1 surface exposure; cells stimulated with thapsigargin and PMA; inhibition, % at 10 µM; 360,000 compounds, 0.66% hits;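 active means inhibition above about 55%, limit read from the data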
PGE2 EP2 inh: human EP2 receptor antagonists, primary screen, TR-FRET cAMP, C6 glioma cells. inhibition, % at 25 µM. C6 glioma cells expressing human EP2; cells stimulated with saturating PGE2. 260,000 compounds, 0.52% hits. Prostaglandin E2 receptor EP2 subtype (Homo sapiens), P43116. AID 1422, 2008;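 active means percent inhibition above 40 after rounding to a whole number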;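 further: rat C6 glioma host cells with rolipram phosphodiesterase inhibitor present; the protocol text gives 20 µM as final concentration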
MC4R antagonist: MC4R antagonists of cAMP signaling, primary screen, cell-based, TR-FRET, antagonist arm of biased-ligand search | AID 540295, 2011 | MC4R-expressing cells, MTII-stimulated cAMP, LANCE TR-FRET | 360,000 compounds, 0.48% hits | inhibition, % at 6.5 µM;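 active means inhibition above its plate's cutoff, the mean of tested wells on that plate plus 3 SD, cut at about 29% in these data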
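Material: human MC4R-expressing U2OS cells. Probe or stimulus: Melanotan II challenge. Dosing: 6.5 µM single dose. Times: 30-min compound, 1-h challenge, 1-h detection, room temperature. Technique: TR-FRET with Eu-cAMP and labeled anti-cAMP, 671 nm. Replication: singlicate.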
Large screens that a line does not name were inactive; ! = a repeat was not active.

CCCNC(=O)Nc1nc2ccccc2s1	none
O=C1C=CC2(O[C@H](c3ccccc3)[C@@H](c3ccccc3)O2)[C@H](Sc2ccccc2O)C1	Exocytosis inh 102 (no result: T cell modulator, EP2 modulator, PGE2 EP2 inh)
CCCC(O)(CCC)C(=O)NN(C(=O)OC)c1ccccc1	none
O=C(CSc1ncn[nH]1)Nc1cc(S(=O)(=O)N2CCCC2)ccc1Cl	none
O=S1(=O)c2ccccc2N=NN1Cc1ccc(Cl)c(Cl)c1	PGE2 EP2 inh 45 (no result: MC4R ag barr, Exocytosis inh, MC4R antagonist)
N#Cc1ccc(OC(=O)c2cnccn2)cc1	none (no result: EP2 modulator, PGE2 EP2 inh)
CCN1CCN(Cc2ccc(NC(=O)c3cc(NC(=O)c4ccno4)cc(OC)c3)cc2C(F)(F)F)CC1	none
COc1ccc(-c2nc(-c3ccc(O)cc3O)cs2)cc1OC	PGE2 EP2 inh 82.2 (no result: T cell modulator)
O=C(OCn1ncc(Br)c(Br)c1=O)c1ccccc1Cl	Exocytosis inh 97.5
C=C(C)Cn1c(COc2ccccc2)nc2ccccc21	EP2 modulator 69 (no result: T cell modulator, MC4R ag barr, Exocytosis inh, MC4R antagonist)
COc1ccc(CC(=O)Nc2cccc(-c3nnc(-c4ccccc4)o3)c2)cc1OC	Exocytosis inh 68.6 (no result: T cell modulator)
CCOc1ccccc1NC(=O)CSc1nnnn1Cc1ccccc1	none
O=C1C2C(c3ccccc3)CC=CC2[C@H](c2ccc(C(F)(F)F)cc2)N1Cc1ccccc1 (some centres not stated)	none
Cc1ccc2nc(NC(=O)CSc3ncnc4c3oc3ccccc34)sc2c1	none (no result: T cell modulator, PGE2 EP2 inh)
O=C(Nc1ccc(Br)cc1F)c1ccc2nsnc2c1	MC4R ag barr 8.8 (no result: EP2 modulator, PGE2 EP2 inh)
C[C@H](NCCN(C)C)[C@@H]1CC[C@@H]2[C@H]3CCc4cc(O)ccc4[C@@H]3CC[C@]21C	PGE2 EP2 inh 53.0 (no result: T cell modulator, MC4R ag barr, Exocytosis inh, MC4R antagonist)
O=C(NCc1ccccc1)C1CCCN(C(=O)NCc2ccccc2)C1 (configuration not stated)	none (no result: EP2 modulator, PGE2 EP2 inh)
COc1ccc(S(=O)(=O)c2c(N)n(Cc3ccco3)c3nc4ccccc4nc23)cc1	none
C=CCOc1c(Cl)cc(/C=N/O)cc1OC	none
N#Cc1sc2nc(-c3ccccc3)cc(-c3ccco3)c2c1N	none
Cc1cc(NC(=O)CCC(=O)N(CC(=O)NC2CCCC2)Cc2cccs2)no1	none
Cc1ccc(C)c2[nH]c(=O)c(C(c3nnnn3C3CCCC3)N3CCc4ccccc43)cc12 (configuration not stated)	EP2 modulator 101.2 (no result: T cell modulator, MC4R ag barr, Exocytosis inh, MC4R antagonist)
COc1ccc(NC(=S)NCCc2c[nH]c3ccccc23)c(OC)c1	PGE2 EP2 inh 55.0
O=C(Cc1cccc2ccccc12)N/N=C/c1ccc(F)cc1	MC4R ag barr 14.8
O=C(NCC(c1cccs1)N1CCOCC1)c1ccccc1NS(=O)(=O)c1cccc([N+](=O)[O-])c1 (configuration not stated)	none
COc1ccc(CCNC(=O)CN2C(=O)COc3ccc(S(=O)(=O)N4CCOCC4)cc32)c(OC)c1	none (no result: EP2 modulator, PGE2 EP2 inh)
O=C1C=CC(=O)N1c1ccc2c(c1)C(NC(=O)C(F)(F)F)c1ccccc1-2 (configuration not stated)	MC4R antagonist 71 (no result: T cell modulator, EP2 modulator, PGE2 EP2 inh)
O=C(Nc1ccc(Cl)cc1Cl)c1ccc(-c2ccccc2)cc1	none
CC(C)NS(=O)(=O)c1ccc(CCC(=O)N2CCCC2)cc1	none
c1ccc2c(c1)nc(N1CCCCCC1)c1ccccc12	EP2 modulator 63
CC(C)(C)n1nnnc1C(c1cccc(C#N)c1)N1CCCc2ccccc21 (configuration not stated)	PGE2 EP2 inh 103.2!
NC(=O)Cn1c(=O)n(CCCC(=O)NC2CCN(Cc3ccccc3)CC2)c(=O)c2ccccc21	none
O=[N+]([O-])c1cccc(-c2csc(Nc3ccccc3)n2)c1	none
CC(NC(=O)CCCSc1nc(-c2ccco2)cc(C(F)(F)F)n1)c1ccccc1 (configuration not stated)	PGE2 EP2 inh 42.3 (no result: T cell modulator, MC4R ag barr, Exocytosis inh, MC4R antagonist)
O=c1c2c3c(sc2ncn1/N=C/c1ccc([N+](=O)[O-])o1)CCCC3	Exocytosis inh 83.3
Cc1ccc(-n2c(SCC(=O)N3CCCC(C)C3)nnc2-c2ccco2)cc1 (configuration not stated)	PGE2 EP2 inh 93 (no result: T cell modulator, MC4R ag barr, Exocytosis inh, MC4R antagonist)
Cc1ccc(S(=O)(=O)/N=C(/Nc2ccc(F)cc2F)c2ccc(F)cc2)cc1	none (no result: EP2 modulator, PGE2 EP2 inh)
CC(C)(C)n1ncc2c(=O)n(CC(=O)N3CCCCC3)cnc21	none
O=C(Cn1cccn1)N1CCCC(Nc2ccc(F)c(F)c2)C1 (configuration not stated)	none (no result: EP2 modulator, PGE2 EP2 inh)
O=C(O)c1c(-c2nccc3ccccc23)[nH]c(-c2ccccc2)c1S(=O)(=O)O	PGE2 EP2 inh 75 (no result: T cell modulator, MC4R ag barr, Exocytosis inh, MC4R antagonist)
CC(C)N(CCNC(=O)c1nn(Cc2ccccc2)c(=O)c2ccccc12)C(C)C	T cell modulator 0.0 (no result: EP2 modulator, PGE2 EP2 inh)
C/C(N)=C(/C#N)C(=O)CSc1nnc(-c2ccc(OC(F)F)cc2)o1	none
COc1cccc(NC(=O)CSc2nc3cc(OC)ccc3cc2C#N)c1	EP2 modulator 66.6 (no result: T cell modulator, MC4R ag barr, Exocytosis inh, MC4R antagonist)
CCN(CC)c1ccc(-c2nn3c(-c4ccccc4OC)nnc3s2)cc1	Exocytosis inh 80
CCOC(=O)c1c2c(n3ccccc13)C(=O)c1ccccc1C2=O	PGE2 EP2 inh 46.4 (no result: T cell modulator, MC4R ag barr, Exocytosis inh, MC4R antagonist)
CCOC(=O)CSc1c(-c2cccs2)[nH]c2ccccc12	MC4R ag barr 8.6
COc1cccc(N(C(=O)Cc2cccs2)C(C(=O)NC2CCCC2)c2ccccc2)c1 (configuration not stated)	none (no result: T cell modulator, MC4R ag barr, Exocytosis inh, MC4R antagonist)
C[C@@H]1CC=C[C@H]2[C@H]1C(=O)N(Cc1ccccc1)[C@H]2c1ccc(C(F)(F)F)cc1	EP2 modulator 61
COc1ccc2c(c1)C(=O)CC(c1ccc3c(c1)OCCO3)O2 (configuration not stated)	Exocytosis inh inconclusive (no result: EP2 modulator, PGE2 EP2 inh)
CC1=NNC(=O)/C1=C\c1cn(-c2ccccc2)nc1-c1ccc(F)cc1	Exocytosis inh 66, MC4R antagonist 31 (no result: T cell modulator)
O=C(O)CC[P+](c1ccccc1)(c1ccccc1)c1ccccc1	PGE2 EP2 inh 47 (no result: T cell modulator, MC4R ag barr, Exocytosis inh, MC4R antagonist)
